Published values collected from several papers.
Cell line: MCF7
Observed: cell growth or viability

C=CC(=O)Nc1cc(Nc2nccc(-c3cn(C)c4ccccc34)n2)c(OC)cc1N(C)CCN(C)C
IC50 (MTS; 72 h): 8.34 µM

COc1ccc(-c2cc(-c3ccccc3Cl)c3c(=O)[nH]c(=O)[nH]c3n2)cc1
IC50 (MTT; 48 h): 17.5 µM

CC(C)NCC(COc1cccc2ccccc12)OC(=O)C=Cc1ccc(O)c(O)c1 (centres unmarked)
IC50 (MTT): 5.37 µM

COc1cc2c3c(n(CCCNCCO)c(=O)c2cc1OC)-c1nc2c(cc1C3=O)OCO2
IC50 (72 h): 0.369 µM

COc1ccc(-c2cc(-c3c(OC)cccc3OC)c3c(=O)n(C)c(=O)n(C)c3n2)cc1
IC50 (MTT; 48 h): 11.3 µM

CC1CCC(C(C)C)C(OC(=O)C=Cc2ccc(O)c(O)c2)C1 (centres unmarked)
IC50 (MTT): 28.6 µM

O=C(C=Cc1ccccc1)Nc1cc(-c2ccnc(N3CCC(O)CC3)c2)ccn1
IC50 (MTT; 72 h): 2.51 µM

COc1cc2c3c(n(CCCN4CCOCC4)c(=O)c2cc1OC)-c1nc2c(cc1C3=O)OCO2
IC50 (72 h): 0.936 µM

Cc1nc(Nc2ccc3c(c2)/C(=C/c2ccccc2Cl)C(=O)N3)c2ccccc2n1
IC50 (MTT): 6.45 µM

Cc1ccc(-c2cc(-c3ccc(N(C)C)cc3)c3c(=O)n(C)c(=O)n(C)c3n2)cc1
IC50 (MTT; 48 h): 15.8 µM

Cc1nc(Nc2ccc3c(c2)C(C)(C)C(=O)N3C)c2ccccc2n1
IC50 (MTT): 36.3 µM

Cc1nc2ccc(CN(C)c3ccc(C(=O)N[C@@H](CCC(=O)O)C(=O)O)s3)cc2c(=O)[nH]1
IC50 (MTT; 48 h): 1.98 µM

Cc1nc(NC(=O)N2CCC[C@H]2C(N)=O)sc1-c1ccnc(C(C)(C)C(F)(F)F)c1
IC50 (MTT): 1.89 µM

CN(Cc1cnc2nc(N)nc(N)c2n1)c1ccc(C(=O)N[C@@H](CCC(=O)O)C(=O)O)cc1
IC50 (MTT): 19 µM

Cc1nc(N(C)c2ccc3c(c2)/C(=C/c2ccccc2Cl)C(=O)N3C)c2ccccc2n1
IC50 (MTT): 10.8 µM

COc1ccc(-c2cc(-c3cc(OC)ccc3OC)c3c(=O)n(C)c(=O)n(C)c3n2)cc1
IC50 (MTT; 48 h): 19.8 µM

COc1cc2ncnc(Nc3ccc4c(c3)/C(=C/c3ccccc3)C(=O)N4C)c2cc1OC
IC50 (MTT): 7.84 µM

COc1ccc(-c2cc(-c3ccc(OC)cc3)c3c(=O)[nH]c(=O)[nH]c3n2)cc1
IC50 (MTT; 48 h): 8.38 µM

COc1cc2ncnc(N(C)c3ccc4c(c3)/C(=C/c3cccc(Cl)c3)C(=O)N4C)c2cc1OC
IC50 (MTT): 6.53 µM

CCNCCCn1c2c(c3cc(OC)c(OC)cc3c1=O)C(=O)c1cc3c(nc1-2)OCO3
IC50 (72 h): 0.262 µM
